In ChEMBL document CHEMBL3621123, “Discovery and Optimization of a Series of Pyrimidine-Based Phosphodiesterase 10A (PDE10A) Inhibitors through Fragment Screening, Structure-Based Design, and Parallel Synthesis” (J Med Chem, 2015):
The source made the active and inactive calls. The rule behind the calls is not given here.

Tests used:
[1] = biological target: cAMP and cAMP-inhibited cGMP 3',5'-cyclic phosphodiesterase 10A (Homo sapiens, UniProt Q9Y233); assay: Inhibition of human PDE10A2 transfected in AD293 cells by IMAP FP assay; format: cell-based
Method in brief: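 Ki values are the mean of at least two determinations, each from a 10-point dose–response curve.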

Homo sapiens [2] = organism: Homo sapiens; assay: Selectivity ratio of Ki for human PDE3A to Ki for human PDE10A2
Method in brief: (§1)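 The ratio is PDEx Ki divided by PDE10A Ki. Each Ki is the mean of at least two determinations, each from a 10-point dose–response curve.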

Homo sapiens [3] = organism: Homo sapiens; assay: Selectivity ratio of Ki for human PDE1A to Ki for human PDE10A2; method in brief: as §1
[4] = Selectivity ratio of Ki for rhesus monkey PDE2A3 to Ki for human PDE10A2; method in brief: as §1
Homo sapiens [5] = organism: Homo sapiens; assay: Selectivity ratio of Ki for human PDE5A1 to Ki for human PDE10A2; method in brief: as §1
Homo sapiens [6] = organism: Homo sapiens; assay: Selectivity ratio of Ki for human PDE8A1 to Ki for human PDE10A2; method in brief: as §1
Homo sapiens [7] = organism: Homo sapiens; assay: Selectivity ratio of Ki for human PDE9A2 to Ki for human PDE10A2; method in brief: as §1
Homo sapiens [8] = organism: Homo sapiens; assay: Selectivity ratio of Ki for human PDE7A to Ki for human PDE10A2; method in brief: as §1
Homo sapiens [9] = organism: Homo sapiens; assay: Selectivity ratio of Ki for human PDE4A1A to Ki for human PDE10A2; method in brief: as §1
Homo sapiens [10] = organism: Homo sapiens; assay: Selectivity ratio of Ki for human PDE11A4 to Ki for human PDE10A2; method in brief: as §1
[11] = Plasma concentration in Wistar Hannover rat at 3 mg/kg, ip measured after 3.5 hrs; format: ADME, organism-based
Method in brief: (§2)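 Plasma was sampled 3.5 h after a single ip dose, during the MK-801 hyperlocomotion study. Each value is the mean of two or three measurements.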

[12] = Plasma concentration in Wistar Hannover rat at 5 mg/kg, ip measured after 3.5 hrs; format: ADME, organism-based; method in brief: as §2
[13] = Plasma concentration in Wistar Hannover rat at 1 mg/kg, ip measured after 3.5 hrs; format: ADME, organism-based; method in brief: as §2
Rattus norvegicus = assay: Suppression of MK-801-induced hyperlocomotion in Wistar Hannover rat at 1 to 5 mg/kg, ip administered 120 mins followed by MK-801 induction measured after 90 mins; format: functional, organism-based
Method in brief: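 Rats received ip doses of 1, 3 or 5 mg/kg and were then challenged with MK-801. Psychostimulant-induced locomotor activity was the read-out.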

cAMP and cAMP-inhibited cGMP 3',5'-cyclic phosphodiesterase 10A, sequence (Q9Y233 whole entry): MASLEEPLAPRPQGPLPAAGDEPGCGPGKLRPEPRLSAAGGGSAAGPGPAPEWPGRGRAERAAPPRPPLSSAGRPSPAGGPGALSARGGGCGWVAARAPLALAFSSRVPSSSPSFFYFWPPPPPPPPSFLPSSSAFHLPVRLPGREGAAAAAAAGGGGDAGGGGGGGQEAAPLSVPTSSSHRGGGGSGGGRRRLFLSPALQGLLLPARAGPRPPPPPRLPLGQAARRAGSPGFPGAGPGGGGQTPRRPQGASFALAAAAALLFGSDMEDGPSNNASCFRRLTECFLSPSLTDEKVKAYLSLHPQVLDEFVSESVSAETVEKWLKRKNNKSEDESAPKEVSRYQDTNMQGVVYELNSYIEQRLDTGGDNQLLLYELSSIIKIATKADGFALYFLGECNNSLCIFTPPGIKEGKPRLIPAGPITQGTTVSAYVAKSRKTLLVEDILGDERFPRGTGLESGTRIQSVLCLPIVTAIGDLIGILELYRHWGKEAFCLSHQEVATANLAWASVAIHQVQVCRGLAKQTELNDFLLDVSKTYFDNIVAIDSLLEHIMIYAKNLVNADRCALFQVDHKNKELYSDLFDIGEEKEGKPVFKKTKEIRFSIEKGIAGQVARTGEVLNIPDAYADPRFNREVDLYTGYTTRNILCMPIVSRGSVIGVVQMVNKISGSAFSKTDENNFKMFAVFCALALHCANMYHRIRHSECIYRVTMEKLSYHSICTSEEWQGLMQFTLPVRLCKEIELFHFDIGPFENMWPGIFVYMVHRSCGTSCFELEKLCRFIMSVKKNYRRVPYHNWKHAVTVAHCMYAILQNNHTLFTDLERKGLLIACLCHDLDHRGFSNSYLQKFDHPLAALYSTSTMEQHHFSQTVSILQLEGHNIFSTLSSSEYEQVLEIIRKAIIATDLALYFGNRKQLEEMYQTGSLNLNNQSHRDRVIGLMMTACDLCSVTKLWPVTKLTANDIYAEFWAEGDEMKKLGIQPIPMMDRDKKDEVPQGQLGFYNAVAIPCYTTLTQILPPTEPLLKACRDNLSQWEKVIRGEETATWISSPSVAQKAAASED

SMILES: Cc1cc(CNc2nc(C3CC3)nc(Cl)c2C)on1
- Ki [1]: 38 nM

SMILES: Cc1cc(CN(C)c2nc(C3CC3)nc(Cl)c2C)on1
- Ki [1]: 540 nM

SMILES: Cc1c(Cl)nc(C2CC2)nc1NCCc1cnn(C)c1
- Ki [1]: 1500 nM

SMILES: Cc1nc(C)c(CNc2nc(OCCC3CCCCN3)nc(Cl)c2C)s1 (centres undefined)
- Ki [1]: 590 nM

SMILES: COc1ncc(CNc2nc(C3CC3)nc(Cl)c2C)s1
- Ki [1]: 10 nM

SMILES: Cc1c(Cl)nc(C2CC2)nc1NCc1ccncc1
- Ki [1]: 200 nM

SMILES: Cc1nc(C)c(CNc2nc(OCCc3ccccn3)nc(Cl)c2C)s1
- Ki [1]: 2 nM

SMILES: Cc1c(Cl)nc(C2CC2)nc1N1CCCC1
- Ki [1]: 5300 nM

SMILES: CCCNc1nc(C2CC2)nc(Cl)c1C
- Ratio Ki (Homo sapiens [2]): 25
- Ratio Ki (Homo sapiens [3]): 25
- Ratio Ki [4]: 100
- Ratio Ki (Homo sapiens [5]): 1
- Ratio Ki (Homo sapiens [6]): 25
- Ratio Ki (Homo sapiens [7]): 25
- Ratio Ki (Homo sapiens [8]): 25
- Ratio Ki (Homo sapiens [9]): 1
- Ki [1]: 880 nM
- Ratio Ki (Homo sapiens [10]): 25

SMILES: Cc1ncc(CNc2nc(C3CC3)nc(Cl)c2C)s1
- Ki [1]: 26 nM

SMILES: Cc1c(Cl)nc(C2CC2)nc1Cl
- Ratio Ki (Homo sapiens [2]): 1
- Ratio Ki (Homo sapiens [3]): 1
- Ratio Ki [4]: 1
- Ratio Ki (Homo sapiens [5]): 1
- Ratio Ki (Homo sapiens [6]): 1
- Ratio Ki (Homo sapiens [7]): 1
- Ratio Ki (Homo sapiens [8]): 1
- Ratio Ki (Homo sapiens [9]): 1
- Ki [1]: 8700 nM
- Ratio Ki (Homo sapiens [10]): 1

SMILES: CCNc1nc(C2CC2)nc(Cl)c1C
- Ki [1]: 1200 nM

SMILES: Cc1nc(C)c(CNc2nc(OCCCc3cn4ccccc4n3)nc(Cl)c2C)s1
- Ki [1]: 0.047 nM

SMILES: Cc1cc(CNc2nc(C3CC3)nc(Cl)c2C)no1
- Ki [1]: 51 nM

SMILES: Cc1c(Cl)nc(C2CC2)nc1NCc1ccon1
- Ki [1]: 810 nM

SMILES: Cc1nc(C)c(CNc2nc(OCCCc3ccc4cccnc4n3)nc(Cl)c2C)s1
- Ki [1]: 0.11 nM

SMILES: Cc1c(Cl)nc(C2CC2)nc1NCc1ccoc1
- Ki [1]: 680 nM

SMILES: Cc1c(N)nc(C2CC2)nc1Cl
- Ki [1]: 2200 nM

SMILES: Cc1nc(C)c(CNc2nc(OCCO)nc(Cl)c2C)s1
- Ki [1]: 12 nM

SMILES: Cc1c(Cl)nc(C2CC2)nc1N1CCNCC1
- Ki [1]: 4600 nM

SMILES: Cc1c(Cl)nc(C2CC2)nc1NCc1cnn(C)c1
- Ki [1]: 37 nM

SMILES: Cc1csc(CNc2nc(C3CC3)nc(Cl)c2C)n1
- Ki [1]: 6800 nM

SMILES: Cc1nc(C)c(CNc2nc(OCCC3CCCCC3)nc(Cl)c2C)s1
- Ki [1]: 400 nM

SMILES: Cc1nc(C)c(CNc2nc(OCCCc3nc4ccccc4[nH]3)nc(Cl)c2C)s1
- Ki [1]: 0.02 nM

SMILES: Cc1nc(C)c(CNc2nc(OCCCc3cnc4ccccc4n3)nc(Cl)c2C)s1
- Ki [1]: 0.37 nM

SMILES: Cc1c(Cl)nc(C2CC2)nc1NC1CCCC1
- Ki [1]: 2800 nM

SMILES: Cc1ncsc1CNc1nc(C2CC2)nc(Cl)c1C
- Ki [1]: 1600 nM

SMILES: CCCOc1nc(Cl)c(C)c(NCc2sc(C)nc2C)n1
- Ki [1]: 5.1 nM

SMILES: C=C(F)CNc1nc(C2CC2)nc(Cl)c1C
- Ki [1]: 180 nM

SMILES: COc1nc(Cl)c(C)c(NCc2sc(C)nc2C)n1
- Ki [1]: 8.5 nM

SMILES: Cc1nc(C)c(CNc2nc(C3CC3)nc(Cl)c2C)s1
- Ratio Ki (Homo sapiens [2]): > 1000
- Ratio Ki (Homo sapiens [3]): > 1000
- Ratio Ki [4]: > 1000
- Ratio Ki (Homo sapiens [5]): 100
- Ratio Ki (Homo sapiens [6]): > 1000
- Ratio Ki (Homo sapiens [7]): > 1000
- Ratio Ki (Homo sapiens [8]): > 1000
- Ratio Ki (Homo sapiens [9]): 100
- Ki [1]: 4.8 nM
- Ratio Ki (Homo sapiens [10]): 25

SMILES: Cc1c(Cl)nc(C2CC2)nc1NCc1cccnc1
- Ki [1]: 1000 nM

SMILES: Cc1nc(C)c(CNc2nc(OCCc3ccccc3)nc(Cl)c2C)s1
- Ki [1]: 9 nM

SMILES: Cc1nc(CNc2nc(C3CC3)nc(Cl)c2C)cs1
- Ki [1]: 18 nM

SMILES: Cc1c(Cl)nc(C2CC2)nc1NC(C)c1ccncc1 (racemic)
- Ki [1]: 890 nM

SMILES: Cc1c(Cl)nc(C2CC2)nc1N(C)Cc1cnn(C)c1
- Ki [1]: 220 nM

SMILES: Cc1c(Cl)nc(C2CC2)nc1NCc1cncs1
- Ki [1]: 1000 nM

SMILES: Cc1ccc(CNc2nc(C3CC3)nc(Cl)c2C)cn1
- Ki [1]: 130 nM

SMILES: Cc1nc(C)c(CNc2nc(OCCCc3ccc4ccccc4n3)nc(Cl)c2C)s1
- concentration at 3.5 h [11]: 83 nM
- Ratio Ki (Homo sapiens [2]): > 1000
- Ratio Ki (Homo sapiens [3]): > 1000
- Ratio Ki [4]: > 1000
- Ratio Ki (Homo sapiens [5]): > 1000
- Ratio Ki (Homo sapiens [6]): > 1000
- concentration at 3.5 h [12]: 110 nM
- Ratio Ki (Homo sapiens [7]): > 1000
- Ratio Ki (Homo sapiens [8]): > 1000
- concentration at 3.5 h [13]: 17 nM
- Ratio Ki (Homo sapiens [9]): > 1000
- Ki [1]: 0.0082 nM
- Activity (Rattus norvegicus): Active
- Ratio Ki (Homo sapiens [10]): > 1000

SMILES: Cc1c(Cl)nc(C2CC2)nc1NC(C)C
- Ki [1]: 3600 nM

SMILES: Cc1c(Cl)nc(C2CC2)nc1N1CCCCC1
- Ki [1]: 2100 nM

SMILES: Cc1nc(C)c(CNc2nc(OCCCc3nc4ccccc4s3)nc(Cl)c2C)s1
- Ki [1]: 0.055 nM

SMILES: Cc1c(Cl)nc(C2CC2)nc1NCc1ccccc1
- Ki [1]: 1400 nM

SMILES: Cc1nc2c(s1)CN(c1nc(C3CC3)nc(Cl)c1C)CC2
- Ki [1]: 1300 nM
